Source: PubChem BioAssay AID624020 (Broad Institute, 2012)
Activity calls are given as the source filed them.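 The calls were made as follows: active = fitted curve reaching 35% inhibition at both 405 and 600 nm absorbance, in duplicate, within twice the top valid dose; inactive = the rest, including signal rising instead of falling.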

Legend:
[1] = P. aeruginosa growth delay under iron chelation, dose response, pyoverdine/PvdQ inhibitor project, absorbance 405 nm, dry powder, set 3 (AID 624020); settings: P. aeruginosa growth + EDDHA, pyoverdine absorbance 405 nm; at 50 µM (top of the series)
Outline: (§1)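 Material: Pseudomonas aeruginosa strain ATCC 15692, whole bacteria; Quantity: bacterial inoculum at final OD600 of 0.0000005; Buffer or medium: pH 7.0 succinate M9 plus 2 µM EDDHA; Reagent: iron chelator EDDHA at 2 µM final; Timing: 24–30 h culture at 37 °C; Measured by: absorbance at 405 nm reflecting pyoverdine production.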

[2] = tested on: P. aeruginosa growth + EDDHA, pyoverdine absorbance 405 nm; experiment: as above
Outline: as §1

| SMILES | activity change, negative = inhibition [1] | AC35 [2] |
| --- | --- | --- |
| N#CC(CC1CC1)c1ccc(Cl)cc1 (centres undefined) | 3.25% (inactive) | – |
| N#CC(c1ccc(Cl)cc1)c1cccc(Cl)n1 (centres undefined) | – | 33.5 µM |
| N#CC(c1ccc(Cl)cc1)c1ccc(C(F)(F)F)cn1 (centres undefined) | 8.01% (inactive) | – |
| CCCCC(C#N)c1ccc(F)cc1 (centres undefined) | 8.04% (inactive) | – |
| CCCCC(C#N)c1ccccc1OC(F)(F)F (centres undefined) | -1.21% (inactive) | – |
| CCCC(C#N)c1ccc(Cl)cc1 (centres undefined) | -9% (inactive) | – |
| N#Cc1cccc(C(C#N)c2ccc(Cl)cc2)n1 (centres undefined) | 3.83% (inactive) | – |
| Cc1ccc(C(C#N)c2ccc(Cl)cc2)nc1 (centres undefined) | 7.58% (inactive) | – |
| Cc1ccc(C(C#N)c2ccc(Cl)cc2)nc1C#N (centres undefined) | 5.29% (inactive) | – |
| N#CC(c1cccc(Cl)n1)c1ccccc1OC(F)(F)F (centres undefined) | -0.322% (inactive) | – |
| N#CC(c1ccc(F)cc1)c1cccc(C(F)(F)F)n1 (centres undefined) | – | 44.8 µM |
| N#CC(c1ccc(C(F)(F)F)c(Cl)n1)c1ccc(Cl)cc1Cl (centres undefined) | – | > 50 µM (inactive) |
| Cc1ccc(C(C#N)c2ccc(F)cc2)nc1C#N (centres undefined) | 4.87% (inactive) | – |
| Cc1cccc(C(C#N)c2ccc(Cl)cc2)n1 (centres undefined) | 14% (inactive) | – |
| N#Cc1cccc(C(C#N)c2ccccc2OC(F)(F)F)n1 (centres undefined) | 4.22% (inactive) | – |
| CCCCC(C#N)c1ccc(Cl)cc1 (centres undefined) | -10.7% (inactive) | – |
| CCCCC(C#N)c1ccc(Cl)cc1Cl (centres undefined) | 14.9% (inactive) | – |
| CCCCC(C#N)c1ccc(Cl)cc1F (centres undefined) | 15.6% (inactive) | – |
| N#Cc1cccc(C(C#N)c2ccc(Cl)cc2Cl)n1 (centres undefined) | -0.74% (inactive) | – |
| N#CC(c1cccc(C(F)(F)F)n1)c1ccc(Cl)cc1F (centres undefined) | -4.42% (inactive) | – |

| SMILES | activity change, negative = inhibition [1] | AC35 [2] |
| --- | --- | --- |
| CCCCC(C#N)c1ccc(C(F)(F)F)cc1 (centres undefined) | 16.2% (inactive) | – |
| N#CC(c1ccc(Cl)cc1)c1ccc(C(F)(F)F)c(Cl)n1 (centres undefined) | -1.44% (inactive) | – |
| N#Cc1ccc(C(C#N)c2ccc(Cl)cc2)nc1 (centres undefined) | 5.84% (inactive) | – |
| CC(C#N)(c1ccc(Cl)cc1)c1ccc(C(F)(F)F)cn1 (centres undefined) | 9.6% (inactive) | – |
| N#CC(c1ccc(C(F)(F)F)c(Cl)n1)c1ccccc1OC(F)(F)F (centres undefined) | -1.95% (inactive) | – |
| N#CC(c1ccc(Cl)cc1)c1ccc(Cl)cn1 (centres undefined) | -3.9% (inactive) | – |
| N#Cc1ccc(C(C#N)c2ccc(Cl)cc2Cl)nc1 (centres undefined) | 4.54% (inactive) | – |
| CC(C)CC(C#N)c1ccc(Cl)cc1 (centres undefined) | 3.56% (inactive) | – |
| N#CC(c1ccc(Cl)cc1)c1cccc(C(F)(F)F)n1 (centres undefined) | – | 16.8 µM |
| N#CC(c1ccc(C(F)(F)F)cc1)c1cccc(Cl)n1 (centres undefined) | 17.5% (inactive) | – |
| Cc1ccc(C(C#N)c2ccccc2OC(F)(F)F)nc1C#N (centres undefined) | 9.74% (inactive) | – |
| N#CC(c1cccc(Cl)n1)c1ccc(Cl)cc1Cl (centres undefined) | 0.286% (inactive) | – |
| N#CC(c1ccc(C(F)(F)F)cc1)c1ccc(C(F)(F)F)c(Cl)n1 (centres undefined) | 20.8% (inactive) | – |
| N#CC(c1ccc(Cl)cc1Cl)c1ncccc1Cl (centres undefined) | 13% (inactive) | – |
| N#CC(c1ccc(C(F)(F)F)cc1)c1cccc(C(F)(F)F)n1 (centres undefined) | 20.5% (inactive) | – |
| N#CC(c1cccc(C(F)(F)F)n1)c1ccccc1OC(F)(F)F (centres undefined) | 7.17% (inactive) | – |
| N#Cc1cccc(C(C#N)c2ccc(Cl)cc2F)n1 (centres undefined) | 7.99% (inactive) | – |
| N#CC(c1ccc(C(F)(F)F)c(Cl)n1)c1ccc(Cl)cc1F (centres undefined) | 2.37% (inactive) | – |
| COc1cccc(C(C#N)c2ccc(F)cc2)n1 (centres undefined) | 9.45% (inactive) | – |
